This is a sample that favours compounds with a hit; in the whole collection about 1.8% have one here.
CHOP UPR activ: apoptotic UPR (CHOP) activation. activation, % at 10 µM. CHO-CHOP luciferase reporter, luminescence; percent of tunicamycin response over DMSO baseline. AID 449763. 330,000 compounds, 0.34% hits;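 active means at 10 µM dose, activation of 40% or more, normalized to positive control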
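Assay system: CHO-CHOP cells, stable luciferase reporter of PERK-eIF2a-CHOP signalling / Buffer or medium: F12 plus 10% serum / Compound dosing: one dose, 10 µM in 0.5% DMSO / Times: 6 h compound treatment, 37 °C / Technique: luciferase luminescence / Read-out: % reporter activation, DMSO baseline versus tunicamycin full activation / Benchmarks: tunicamycin and DMSO controls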
Jurkat NFkB inh: lowers PMA/ionomycin-induced NF-kB signal in Jurkat cells; PMA/ionomycin-induced NF-kB luciferase reporter, luminescence; inhibition, % at 4 µM; 330,000 compounds, 0.53% hits; in the data active means inhibition above about 50%
CRFR2-BP antag: antagonists of CRF-binding protein/CRF-R2 receptor complex; HEK293 CRF-R2/CRF-BP, CRF-induced calcium fluorescence; inhibition, % at 11.8 µM; 350,000 compounds, 0.59% hits;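 active means inhibition of the ligand-induced calcium signal above about 50% at the single tested concentration, limit read from the data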
697 NFkB inh: inhibitors of the PMA/ionomycin-induced NF-kB reporter in 697 B cells. 697 B-cell NF-kB luciferase reporter, 16 h. inhibition, % at 4 µM. 330,000 compounds, 0.33% hits. AID 435022; in the data active means inhibition above about 35%
UPR XBP1 act: activators of adaptive arm of unfolded protein response (XBP1); CHO-XBP1 luciferase reporter, IRE1-XBP1 UPR activation, luminescence; percent of tunicamycin response, DMSO as zero; activation, % at 20 µM; 330,000 compounds, 0.33% hits; AID 463104;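 active means versus positive control, 20 µM dose yields 30% or more activation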
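Material: CHO-XBP1 cells stably carrying IRE1-XBP1-driven luciferase reporter | Medium: F12 with 10% serum | Compound dosing: 20 µM single concentration, DMSO 1% | Incubation: Overnight seeding at 37 °C, 6 h compound treatment at 37 °C | Detection: Steady-Glo luminescence read | Read-out basis: % activation of reporter signal versus tunicamycin and DMSO controls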
XBP1 UPR conf: confirmation of adaptive unfolded protein response (XBP1) activators; shares compounds with UPR XBP1 act; CHO-XBP1 IRE1-XBP1 luciferase reporter, luminescence; activation, % at 20 µM; 1,000 compounds, 63% hits;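 active means reporter signal at least 30% of the positive control's activation in two or more of four replicate wells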
Each line names hits and unclear results; the compound was inactive in the other large screens (follow-up assays come after a bar, where shown).

COc1ccccc1C(CNC(=O)c1cccc(S(=O)(=O)Nc2ccc(C)cc2)c1)N1CCCC1 (centres undefined)	none
Cc1ccc(CNC(=O)COc2ccc(S(=O)(=O)N3CCCC3)cc2)cc1	none
Cc1nc2c(N=Nc3ccccc3F)c(N)nn2c(N)c1C#N	UPR XBP1 act 44 | XBP1 UPR conf inactive
CC1(C)CC(=O)C(C2C3=C(CC(C)(C)CC3=O)Oc3ccccc32)C(=O)C1 (centres undefined)	none
O=C(O)c1ccc(Nc2cnc3ccccc3n2)cc1	none
Cc1ccc(NC(=O)CSc2ccccc2NC(=O)c2cccc(Cl)c2)cc1Cl	UPR XBP1 act 36 | XBP1 UPR conf inactive
COc1ccc(/C=N/NC(=O)c2cccc([N+](=O)[O-])c2)c2ccccc12	UPR XBP1 act 77 | XBP1 UPR conf 34
O=C(Oc1ccc2c(c1)OCO2)c1cc2c(s1)CCC2	UPR XBP1 act 37 | XBP1 UPR conf inactive
CCOC(=O)c1c(NC(=O)/C=C/C(=O)O)sc(C)c1-c1ccc(C(C)(C)C)cc1	UPR XBP1 act 47 | XBP1 UPR conf 47
COc1ccc(S(=O)(=O)N2c3cc(Cl)ccc3Oc3nc4ccccc4nc32)cc1	UPR XBP1 act 39 | XBP1 UPR conf 31
CCOC(=O)C1=C(O)/C(=C/c2cn(CC(=O)NCC3CCCO3)c3ccccc23)SC1=Nc1ccc(C)cc1 (centres undefined)	UPR XBP1 act 66 | XBP1 UPR conf 31
C/C(=N/NC(=O)c1ccc(C)s1)c1cccc(NC(=O)COc2ccc(Cl)cc2C)c1	UPR XBP1 act 56 | XBP1 UPR conf 56
O=C1c2cccc3cc(Br)cc(c23)C(=O)N1Nc1ccc(Br)cc1	UPR XBP1 act 40 | XBP1 UPR conf 33
O=C(CNC(c1ccccc1)c1ccccc1)NCc1ccccc1Cl	none
CCCCN1C(=O)CC2CCOC21C (centres undefined)	none (no result: CHOP UPR activ, Jurkat NFkB inh, 697 NFkB inh, UPR XBP1 act)
Nn1c(SC/C=C/c2ccccc2)nnc1-c1ccco1	none
COc1ccccc1-c1cc(-c2ccccc2)nc(SC(C(N)=O)c2ccccc2)c1C#N (centres undefined)	UPR XBP1 act 70 | XBP1 UPR conf 46
CCOC(=O)c1c(NC(=O)C2CCCCC2)sc2c1CCN(C(C)C)C2	none
CC1=CC(C)(C)N2C(=O)C(=O)c3cc(OC(=O)c4ccco4)cc1c32	UPR XBP1 act 40.8 | XBP1 UPR conf 57.2
CCC(=O)c1ccc(OCC(=O)Nc2cccc(S(=O)(=O)N3CCCCCC3)c2)cc1	none
COC(=O)c1sc(NC(=O)c2cnccn2)c(C(=O)OC)c1C	UPR XBP1 act 41 | XBP1 UPR conf inactive
COc1ccc(CN2CCN(Cc3ccc4ccccc4c3)CC2)cc1OC	none
Cc1ccc(S(=O)(=O)CC(=O)c2ccccc2)cc1	none
COc1cnc(-c2ccccn2)nc1Sc1ccc(Cl)cc1	UPR XBP1 act 31.5 | XBP1 UPR conf inactive
CCc1cc2c(C)ccc(C)c2nc1SCC(=O)Nc1c[nH]c(=O)[nH]c1=O	UPR XBP1 act 52 | XBP1 UPR conf 37
COc1ccc(-n2c(C)c(C)c3c(NCCCO)ncnc32)cc1	none
CC(=O)O[C@H]1[C@@H](O)[C@H](O)[C@H](Oc2c(O)c(C)c3c4c2[C@@H](C)CC[C@@H]4[C@@H](C)C[C@H]3C=C(C)C)O[C@H]1C	UPR XBP1 act 47 | XBP1 UPR conf inactive
COC(=O)c1[nH]c2c(c1C)C(=O)CCC2	none
COc1ccc(OC)c(-c2nnc3n2N=C(c2ccc(OC)c(OCC4CC4)c2)CS3)c1	CRFR2-BP antag 59, UPR XBP1 act 32 | XBP1 UPR conf 35
Cc1ccc(-n2nc3c(N4CCC(C(=O)NCCc5cccs5)CC4)nnc(C)c3c2C)cc1	UPR XBP1 act 31 | XBP1 UPR conf 45
NC1=NC2(CCCCC2)N=C(Nc2ccc(F)cc2F)N1	none
CNC(=O)c1nnsc1S(=O)c1ccc(Cl)cc1 (centres undefined)	none
CC1(C)CC[C@@]23CC[C@]4(C)[C@@](OC2=O)(C3C1)[C@H]1O[C@H]1C1[C@@]2(C)CC[C@H](O)C(C)(C)C2CC[C@]14C (some centres undefined)	UPR XBP1 act 50 | XBP1 UPR conf 46
Cc1ccc(S(=O)(=O)O/N=C2\CCCc3ccccc32)cc1	none
CCc1sc2nc(SCC(=O)Nc3cc(C)on3)n(-c3cccc(OC)c3)c(=O)c2c1C	UPR XBP1 act 40 | XBP1 UPR conf 81
CCOC(=O)c1ccccc1N/C=C/C(=O)c1cccs1	none
COc1ccc(CNC(=O)[C@@H]2CC=C[C@@H]3CCN(C4CCCCC4)C(=O)[C@@H]32)cc1	none
O=C(NCc1ccncc1)C12CC3CC(CC(Cl)(C3)C1)C2	none
CCCCN1C(=O)/C(=C2/Sc3ccc(OC)cc3N2CC)SC1=S	UPR XBP1 act 94 | XBP1 UPR conf 49
COc1ccc(C(=O)c2ccc(OC)c(OC)c2)cc1OC	none
COc1ccccc1NC(=O)c1cc2c(CO)cnc(C)c2oc1=Nc1ccccc1	UPR XBP1 act 501 | XBP1 UPR conf 168
COc1cccc(-c2cc(C(=O)Nc3cnn(Cc4ccc(F)cc4)c3)no2)c1	none
ClC(Cl)(Cl)c1nc2ccccc2n2nncc12	UPR XBP1 act 31 | XBP1 UPR conf inactive
O=C(Oc1ccc2c(c1)OCC2=O)c1ccccc1	UPR XBP1 act 37 | XBP1 UPR conf inactive
Cc1ccc(NC(=O)c2ncn(CCCNCc3ccccn3)n2)cc1C	none (no result: CHOP UPR activ, Jurkat NFkB inh, 697 NFkB inh, UPR XBP1 act)
Cc1cc(C)cc(NC(=O)Cn2nnc(C(=O)NCc3ccccc3Cl)c2N)c1	none
COCCOC(=O)c1c(C)oc2ccc(OC(=O)c3ccc4c(c3)OCO4)cc12	UPR XBP1 act 76 | XBP1 UPR conf inactive
O=C(COC(=O)CSc1ccc(F)cc1)NCCCc1ccccc1	UPR XBP1 act 44 | XBP1 UPR conf inactive
O=[N+]([O-])c1ccc(C[n+]2cccc3c4ccccc4ccc32)cc1	none
COC(=O)c1c(C)oc2ccc(N(C(=O)Oc3ccccc3)S(=O)(=O)c3ccc(Cl)c([N+](=O)[O-])c3)cc12	UPR XBP1 act 32 | XBP1 UPR conf 139
COc1cccc(CNC(=O)C2CCN(S(=O)(=O)N3CCC(C)CC3)CC2)c1	none
CS(=O)(=O)c1cccc(C(=O)OCC(=O)NC(=O)Nc2ccccc2F)c1	none

Assay outcomes deposited in PubChem BioAssay by Sanford-Burnham Center for Chemical Genomics.
